# Laboratory results from publication PMC2709489 (Nature biotechnology, 2009).
# Read-outs that look alike come from different tables or passages of the source.
# Legend:
# GSTO1 [1] = target: T1, GSTO1 (Homo sapiens, UniProt P78417); assay type: biochemical
# T1 sequence (P78417 1-241): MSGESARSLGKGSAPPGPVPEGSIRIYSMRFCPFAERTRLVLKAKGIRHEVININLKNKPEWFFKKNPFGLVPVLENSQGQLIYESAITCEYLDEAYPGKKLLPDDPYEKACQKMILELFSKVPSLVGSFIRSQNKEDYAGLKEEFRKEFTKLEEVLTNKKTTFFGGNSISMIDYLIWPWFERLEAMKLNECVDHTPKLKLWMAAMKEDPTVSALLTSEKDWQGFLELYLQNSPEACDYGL
# RBBP9 [2] = target: T2, RBBP9 (Homo sapiens, UniProt O75884); test: Reversibility of RBBP9 inhibition by gel filtration; assay type: biochemical; settings: emetine 500 μM or compound 2 50 μM, 30 min, then Sephadex G-25M
# [3] = tested on: endogenous GSTO1 and other SE-rhodamine targets; assay type: biochemical, human
# RBBP9 [4] = target: T2, RBBP9; test: Gel-based competitive ABPP of RBBP9 with varying Pluronic F-127; assay type: biochemical; settings: compound 5 at 10 and 20 µM, emetine 20 µM; 400 nM RBBP9
# [5] = target: mouse brain serine hydrolases (Homo sapiens, UniProt O75884); assay type: biochemical
# GSTO1 [6] = target: T1, GSTO1; test: Reversibility of GSTO1 inhibition by gel filtration; assay type: biochemical; settings: 6 and 9 at 280 μM, 7 and 8 at 28 μM, 30 min, then Sephadex G-25M
# How it was run: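 Recombinant GSTO1 (2 μM) was incubated 30 min with DMSO or test compound, then split. One portion was labeled directly with SE-rhodamine. The other was passed over a Sephadex G-25M gel-filtration column before SE-rhodamine labeling. Both were resolved by SDS-PAGE with in-gel fluorescence read-out.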
# RBBP9 [7] = target: T2, RBBP9; assay type: biochemical
# T2 sequence (O75884 whole entry): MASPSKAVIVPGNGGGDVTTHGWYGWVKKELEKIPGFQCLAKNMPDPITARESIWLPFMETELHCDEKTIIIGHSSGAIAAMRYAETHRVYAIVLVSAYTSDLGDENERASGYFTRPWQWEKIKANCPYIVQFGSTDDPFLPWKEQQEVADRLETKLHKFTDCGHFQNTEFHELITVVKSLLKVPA
# Sequence of mouse brain serine hydrolases (O75884 whole entry): as above
smiles,measurement,setting,value
"CC[C@H]1CN2CCc3cc(OC)c(OC)cc3[C@@H]2C[C@@H]1C[C@H]1NCCc2cc(OC)c(OC)cc21 [Compound 1, Emetine]",block of probe labeling of GSTO1 (FluoPol),GSTO1 [1],did not block probe labeling of GSTO1
same,reversibility of RBBP9 inhibition,RBBP9 [2],reversible
same,effect on other SE-rhodamine targets in MDA-MB-231 proteome,[3]; 20 μM,did not inhibit the labeling of GSTO1 or any of the other SE-rhodamine targets
same,inhibition of GSTO1 in MDA-MB-231 proteome,[3]; 20 μM,did not inhibit the labeling of GSTO1
same,effect of Pluronic F-127 on inhibitory activity,RBBP9 [4],did not diminish the inhibitory activity
"CC[C@H]1CN2CCc3cc(OC)c(OC)cc3[C@@H]2C[C@@H]1C[C@H]1NCCc2cc(O)c(OC)cc21 [1a, Cephaeline]",inhibition of RBBP9 by emetine analogues (competitive ABPP),[5],"inhibited RBBP9, albeit with reduced potency relative to emetine"
N[C@@H](CCC(=O)N[C@@H](CS)C(=O)NCC(=O)O)C(=O)O [glutathione],block of probe labeling of GSTO1 (FluoPol),GSTO1 [1],No labeling
"COc1ccc2[nH]c([S+]([O-])Cc3ncc(C)c(OC)c3C)nc2c1 (stereo not drawn) [Compound 6, omeprazole]",inhibition of GSTO1 in MDA-MB-231 proteome,[3]; 1 μM,lost
same,inhibition of GSTO1 in MDA-MB-231 proteome,[3]; 20 μM,considerably less potent
same,reversibility of GSTO1 inhibition,GSTO1 [6],reversible
"CC[C@H]1CN2CCc3cc(OC)c(OC)cc3[C@@H]2C[C@@H]1C[C@H]1NCCc2c1[nH]c1ccc(O)cc21 [1c, Tubulosine]",inhibition of RBBP9 by emetine analogues (competitive ABPP),[5],"inhibited RBBP9, albeit with reduced potency relative to emetine"
"CO[C@H]1/C=C/O[C@@]2(C)Oc3c(C)c(O)c4c(O)c(c(/C=N/N5CCN(C)CC5)c(O)c4c3C2=O)NC(=O)/C(C)=C\C=C\[C@H](C)[C@H](O)[C@@H](C)[C@@H](O)[C@@H](C)[C@H](OC(C)=O)[C@@H]1C [Compound 9, rifampicin]",inhibition of GSTO1 in MDA-MB-231 proteome,[3]; 1 μM,lost
same,inhibition of GSTO1 in MDA-MB-231 proteome,[3]; 20 μM,considerably less potent
same,reversibility of GSTO1 inhibition,GSTO1 [6],reversible
"CCC1=C(C[C@H]2NCCc3cc(OC)c(OC)cc32)C[C@H]2c3cc(OC)c(OC)cc3CCN2C1 [1b, Dehydroemetine]",inhibition of RBBP9,RBBP9 [7],failed to inhibit RBBP9
